The values below come from ChEMBL document CHEMBL4152213, “Synthesis and biological evaluation of 2,5-disubstituted furan derivatives as P-glycoprotein inhibitors for Doxorubicin resistance in MCF-7/ADR cell” (Eur J Med Chem, 2018).

What all share (assay type): cell-based
Data set [1] is described as follows: Inhibition of P-gp in human MCF7/ADR cells assessed as cell viability after 48 hrs by MTT assay. Conditions: NCI/ADR-RES. The procedure, abridged:
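MTT assay in MCF-7/ADR cells: cells incubated 48 h with or without compounds, then 5 mg/mL MTT added for 3–4 h at 37 °C, 5% CO2. Formazan dissolved in EtOH/DMSO (1:1), OD at 570 and 650 nm. Data are the mean of three independent determinations of triplicate samples.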

The species named for data set [2] is Homo sapiens. The data set can be described thus: Inhibition of P-gp in human MCF7/ADR cells assessed as assessed as potentiation of doxorubicin-induced antiproliferative activity by measuring doxorubicin antiproliferative activity at 20 uM after 2 days by MTT assay. Also noted: scale not given: the % may be the effect or the level left. An outline of the steps: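 MCF-7/ADR cells plated at 10,000/well, then treated the next day. Compounds at 20 μM plus Doxorubicin 5 μM for 2 days, washed twice, then Doxorubicin alone for 1 day. Read-out by MTT: 0.5 mg/mL, 1 h at 37 °C, DMSO, absorbance 570/630 nm. Growth inhibition given as % of untreated control. Eight wells per treatment; three independent determinations in triplicate.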

The species entered for data set [3] is Homo sapiens. The data set can be described thus: Inhibition of P-gp in human MCF7/ADR cells assessed as increase in intracellular accumulation of doxorubicin at 20 uM after 2 days by fluorescence assay relative to doxorubicin alone. An outline of the steps: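 MCF-7/ADR cells exposed to compounds at 20 μM for 2 days, with Doxorubicin 50 μM added on the second day. Cells trypsinized, washed twice in ice-cold PBS pH 7.4, kept on ice under 1 h, then cellular Doxorubicin fluorescence measured by flow cytometry. Doxorubicin-only cells set as 100% and untreated autofluorescence as 0%. Expressed as fold accumulation; three independent determinations in triplicate.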

For data set [4], the system named is NCI/ADR-RES. The data set can be described thus: Cytotoxicity against human MCF7/ADR cells at 100 uM after 24 to 48 hrs by MTT assay relative to control. An outline of the steps: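 MCF-7/ADR cells (RPMI 1640, 10% FBS, 37 °C, 5% CO2) exposed to compounds alone at 100 μM without Doxorubicin for 24 and 48 h. Viability by MTT: 5 mg/mL MTT, 3–4 h at 37 °C, formazan dissolved in EtOH/DMSO 1:1, OD at 570 and 650 nm. Cytotoxicity taken relative to untreated control.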

pEC50: −log10 of the molar value.

The pEC50 is the EC50 on a negative log10 scale, so that one unit is a factor of ten. Consider `O=C(c1ccc(-c2cccc(F)c2)o1)N1CCc2ccccc2C1`, for which the pEC50 in data set [1] is 4.69.

For `COc1cc2c(cc1OC)CN(C(=O)c1ccc(-c3ccc([N+](=O)[O-])cc3)o1)CC2`, the negative-log EC50 (pEC50) in data set [1] was 5.03.

Turning to `O=C(c1ccc(-c2ccc(F)cc2)o1)N1CCc2ccccc2C1`, the pEC50 in data set [1] is 4.98.

For the compound `O=C(c1ccc(-c2cccc(F)c2)o1)N1CCCc2ccccc21`, the pEC50 in data set [1] was 4.56.

Regarding `O=C(c1ccc(-c2cccc([N+](=O)[O-])c2)o1)N1CCc2ccccc2C1`, in data set [1], the pEC50 is 4.69.

In the case of `O=C(c1ccc(-c2ccccc2F)o1)N1CCCc2ccccc21`, the negative logarithm of the EC50 (pEC50) in data set [1] was 4.75.

For the compound `COc1cc2c(cc1OC)CN(C(=O)c1ccc(-c3cccc([N+](=O)[O-])c3)o1)CC2`, the negative logarithm of the EC50 (pEC50) in data set [1] is 4.79.

`O=C(c1ccc(-c2ccc(F)cc2)o1)N1CCCc2ccccc21`: in data set [1], the negative logarithm of the EC50 (pEC50) was 4.88.

On to `COc1cc2c(cc1OC)CN(C(=O)c1ccc(-c3ccc(F)cc3F)o1)CC2`, for which the negative-log EC50 (pEC50) in data set [1] is 4.98.

Turning to `COc1ccc(CCN(C)CCCC(C#N)(c2ccc(OC)c(OC)c2)C(C)C)cc1OC` (configuration not stated) [VERAPAMIL], the Activity in data set [2] is 52.5%. Also, in data set [1], the pEC50 is 4.69. Moreover, the fold change (FC) in data set [3] turned out to be 3.6.

Take `COc1cc2c(cc1OC)CN(C(=O)c1ccc(-c3ccccc3[N+](=O)[O-])o1)CC2`: the negative-log EC50 (pEC50) in data set [1] is 4.86.

For `COc1cc2c(cc1OC)CN(C(=O)c1ccc(-c3ccc(Br)cc3)o1)CC2`, the values for the Activity in data set [4] and in data set [2] were under 15% and 79.8%, respectively. Besides, in data set [1], the pEC50 was 5.36. Further, the fold change (FC) in data set [3] came to 5.

In the case of `O=C(c1ccc(-c2ccc([N+](=O)[O-])cc2)o1)N1CCCc2ccccc21`, the negative-log EC50 (pEC50) in data set [1] is 4.81.

In the case of `Cc1ccc(-c2ccc(C(=O)N3CCCc4ccccc43)o2)cc1`, in data set [1], the negative-log EC50 (pEC50) is 5.04.

On to `COc1cc2c(cc1OC)CN(C(=O)c1ccc(-c3cccc(F)c3)o1)CC2`, for which, in data set [1], the pEC50 was 4.75.

For `O=C(c1ccc(-c2ccc([N+](=O)[O-])cc2)o1)N1CCc2ccccc2C1`, the negative logarithm of the EC50 (pEC50) in data set [1] is 4.90.

With `COc1cc2c(cc1OC)CN(C(=O)c1ccc(-c3ccccc3F)o1)CC2`, the negative-log EC50 (pEC50) in data set [1] is 4.96.

`O=C(c1ccc(-c2cccc([N+](=O)[O-])c2)o1)N1CCCc2ccccc21`: in data set [1], the pEC50 is 4.54.

Consider `O=C(c1ccc(-c2ccccc2[N+](=O)[O-])o1)N1CCCc2ccccc21`, for which the negative-log EC50 (pEC50) in data set [1] was 4.71.

Consider `O=C(c1ccc(-c2ccc(F)cc2F)o1)N1CCc2ccccc2C1`, for which the pEC50 in data set [1] is 4.90.

`O=C(c1ccc(-c2ccccc2)o1)N1CCCc2ccccc21`: the pEC50 in data set [1] is 4.96.

As for `O=C(c1ccc(-c2c(F)cccc2F)o1)N1CCc2ccccc2C1`, the pEC50 in data set [1] was 4.81.

Consider `COc1cc2c(cc1OC)CN(C(=O)c1ccc(-c3ccc(F)cc3)o1)CC2`, for which the pEC50 in data set [1] is 5.07.

`COc1cc2c(cc1OC)CN(C(=O)c1ccc(-c3ccc(C)cc3)o1)CC2`: the pEC50 in data set [1] was 5.28.

Turning to `O=C(c1ccc(-c2ccccc2Cl)o1)N1CCc2ccccc2C1`, the negative-log EC50 (pEC50) in data set [1] is 4.99.

`COc1ccc(-c2ccc(C(=O)N3CCc4ccccc4C3)o2)cc1`: the pEC50 in data set [1] is 5.26.

On to `O=C(c1ccc(-c2ccccc2F)o1)N1CCc2ccccc2C1`, for which, in data set [1], the pEC50 was 4.83.

For the compound `COc1cc2c(cc1OC)CN(C(=O)c1ccc(-c3ccccc3)o1)CC2`, in data set [1], the pEC50 is 5.17.

Regarding `O=C(c1ccc(-c2ccccc2Cl)o1)N1CCCc2ccccc21`, in data set [1], the negative logarithm of the EC50 (pEC50) was 4.86.

As to `O=C(c1ccc(-c2ccc(Cl)cc2)o1)N1CCCc2ccccc21`, in data set [1], the pEC50 is 5.08.

On to `COc1cc2c(cc1OC)CN(C(=O)c1ccc(-c3cccc(Cl)c3)o1)CC2`, for which, in data set [1], the pEC50 is 4.83.

For the compound `O=C(c1ccc(-c2ccccc2[N+](=O)[O-])o1)N1CCc2ccccc2C1`, the negative logarithm of the EC50 (pEC50) in data set [1] is 4.82.

As for `COc1ccc(-c2ccc(C(=O)N3CCc4cc(OC)c(OC)cc4C3)o2)cc1`, the Activity is under 15% in data set [4] and 97.8% in data set [2]. Also, in data set [1], the negative-log EC50 (pEC50) was 6.05. The fold change (FC) in data set [3] is 9.2.

Consider `O=C(c1ccc(-c2ccc(Br)cc2)o1)N1CCCc2ccccc21`, for which the negative-log EC50 (pEC50) in data set [1] is 5.04.

Take `O=C(c1ccc(-c2ccccc2)o1)N1CCc2ccccc2C1`: the pEC50 in data set [1] was 5.08.

Consider `COc1cc2c(cc1OC)CN(C(=O)c1ccc(-c3ccccc3Cl)o1)CC2`, for which, in data set [1], the pEC50 was 5.09.

Turning to `O=C(c1ccc(-c2cccc(Cl)c2)o1)N1CCc2ccccc2C1`, in data set [1], the pEC50 was 4.74.

In the case of `O=C(c1ccc(-c2c(F)cccc2F)o1)N1CCCc2ccccc21`, the pEC50 in data set [1] was 4.71.

With `O=C(c1ccc(-c2cccc(Cl)c2)o1)N1CCCc2ccccc21`, in data set [1], the negative-log EC50 (pEC50) was 4.76.

For the compound `COc1ccc(-c2ccc(C(=O)N3CCCc4ccccc43)o2)cc1`, the negative logarithm of the EC50 (pEC50) in data set [1] was 5.17.

Turning to `O=C(c1ccc(-c2ccc(Br)cc2)o1)N1CCc2ccccc2C1`, the pEC50 in data set [1] was 5.11.

Consider `COc1cc2c(cc1OC)CN(C(=O)c1ccc(-c3ccc(Cl)cc3)o1)CC2`, for which the figures for the Activity in data set [4] and in data set [2] were under 15% and 89.6%, respectively. Moreover, the pEC50 in data set [1] is 5.49. In data set [3], the fold change (FC) worked out at 6.8.

As to `Cc1ccc(-c2ccc(C(=O)N3CCc4ccccc4C3)o2)cc1`, in data set [1], the pEC50 was 5.09.

Consider `O=C(c1ccc(-c2ccc(Cl)cc2)o1)N1CCc2ccccc2C1`, for which the pEC50 in data set [1] was 5.17.

Take `O=C(c1ccc(-c2ccc(F)cc2F)o1)N1CCCc2ccccc21`: the pEC50 in data set [1] is 4.76.

Turning to `COc1cc2c(cc1OC)CN(C(=O)c1ccc(-c3c(F)cccc3F)o1)CC2`, the pEC50 in data set [1] is 4.89.
